ChEMBL document CHEMBL4184251, “Potentiation of the activity of β-lactam antibiotics by farnesol and its derivatives” (Bioorg Med Chem Lett, 2018)
Values after ≈ are worked out from the molar mass of the structure shown.

What was measured:
Type in all cases: functional
[1] = test system: Staphylococcus aureus; test: Antimicrobial activity against methicillin-resistant Staphylococcus aureus NRS100 by micro-dilution method
In short: (§1)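 Broth microdilution MIC in cation-adjusted Mueller-Hinton II medium supplemented with 1% Tween-80 (CAMHB-T), needed to disperse the farnesol-type compounds. Compounds tested from 2 to 2048 μg/mL.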

[2] = test system: Staphylococcus aureus; test: Antimicrobial activity against methicillin-resistant Staphylococcus aureus NRS123 by micro-dilution method; in short: as §1
[3] = test system: Staphylococcus aureus; test: Antimicrobial activity against methicillin-resistant Staphylococcus aureus NRS70 by micro-dilution method; in short: as §1
[4] = test system: Staphylococcus aureus; test: Antimicrobial activity against methicillin-susceptible Staphylococcus aureus ATCC 29213 by micro-dilution method; in short: as §1
[5] = test system: Staphylococcus aureus; test: Potentiation of ampicillin-induced antimicrobial activity against methicillin-susceptible Staphylococcus aureus ATCC 29213 at 256 ug/ml (reference value: ampicillin alone MIC = 0.5 ug/ml)
[6] = test system: Staphylococcus aureus; test: Potentiation of ampicillin-induced antimicrobial activity against methicillin-susceptible Staphylococcus aureus ATCC 29213 at 256 ug/ml relative to ampicillin alone
[7] = test system: Staphylococcus aureus; test: Potentiation of ampicillin-induced antimicrobial activity against methicillin-resistant Staphylococcus aureus NRS123 at 256 ug/ml (reference value: ampicillin alone MIC = 12 ug/ml)
[8] = test system: Staphylococcus aureus; test: Potentiation of ampicillin-induced antimicrobial activity against methicillin-resistant Staphylococcus aureus NRS123 at 256 ug/ml relative to ampicillin alone
[9] = test system: Staphylococcus aureus; test: Potentiation of ampicillin-induced antimicrobial activity against methicillin-resistant Staphylococcus aureus NRS100 at 128 ug/ml (reference value: ampicillin alone MIC = 16 ug/ml)
[10] = test system: Staphylococcus aureus; test: Potentiation of ampicillin-induced antimicrobial activity against methicillin-resistant Staphylococcus aureus NRS100 at 128 ug/ml relative to ampicillin alone
[11] = test system: Staphylococcus aureus; test: Potentiation of ampicillin-induced antimicrobial activity against methicillin-resistant Staphylococcus aureus NRS70 at 128 ug/ml (reference value: ampicillin alone MIC = 16 ug/ml)
[12] = test system: Staphylococcus aureus; test: Potentiation of ampicillin-induced antimicrobial activity against methicillin-resistant Staphylococcus aureus NRS70 at 128 ug/ml relative to ampicillin alone
[13] = test system: Staphylococcus aureus; test: Potentiation of oxacillin-induced antimicrobial activity against methicillin-susceptible Staphylococcus aureus ATCC 29213 at 256 ug/ml (reference value: oxacillin alone MIC = 0.4 ug/ml)
[14] = test system: Staphylococcus aureus; test: Potentiation of oxacillin-induced antimicrobial activity against methicillin-susceptible Staphylococcus aureus ATCC 29213 at 256 ug/ml relative to oxacillin alone
[15] = test system: Staphylococcus aureus; test: Potentiation of oxacillin-induced antimicrobial activity against methicillin-resistant Staphylococcus aureus NRS123 at 256 ug/ml (reference value: oxacillin alone MIC = 24 ug/ml)
[16] = test system: Staphylococcus aureus; test: Potentiation of oxacillin-induced antimicrobial activity against methicillin-resistant Staphylococcus aureus NRS123 at 256 ug/ml relative to oxacillin alone
[17] = test system: Staphylococcus aureus; test: Potentiation of oxacillin-induced antimicrobial activity against methicillin-resistant Staphylococcus aureus NRS100 at 128 ug/ml (reference value: oxacillin alone MIC = >256 ug/ml)
[18] = test system: Staphylococcus aureus; test: Potentiation of oxacillin-induced antimicrobial activity against methicillin-resistant Staphylococcus aureus NRS70 at 128 ug/ml (reference value: oxacillin alone MIC = 32 ug/ml)
[19] = test system: Staphylococcus aureus; test: Potentiation of oxacillin-induced antimicrobial activity against methicillin-resistant Staphylococcus aureus NRS70 at 128 ug/ml relative to oxacillin alone
[20] = test system: Staphylococcus aureus; test: Potentiation of oxacillin-induced antimicrobial activity against methicillin-resistant Staphylococcus aureus NRS70 at 128 ug/ml by checkerboard assay
In short: (§2)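 Checkerboard combination of oxacillin with the farnesol-type compound. Synergy scored by the fractional inhibitory concentration index (FICI).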

[21] = test system: Staphylococcus aureus; test: Potentiation of oxacillin-induced antimicrobial activity against methicillin-resistant Staphylococcus aureus NRS100 at 128 ug/ml by checkerboard assay; in short: as §2

CC(C)=CCC/C(C)=C/CC/C(C)=C/CN gave an MIC [1] of 256 µg/mL (≈ 1160 µM), an MIC [2] of 512 µg/mL (≈ 2310 µM) and an MIC [3] of 256 µg/mL (≈ 1160 µM). For the same compound, the MIC [4] was 512 µg/mL (≈ 2310 µM), the MIC [5] was 0.2 µg/mL and the “fold change (FC)” value [6] was 2.5. For the same compound, the MIC [7] was 1 µg/mL, the “fold change (FC)” value [8] was 12 and the MIC [9] was 8 µg/mL. For the same compound, the “fold change (FC)” value [10] was 2, the MIC [11] was 16 µg/mL and the “fold change (FC)” value [12] was 1. The MIC [13] was 0.5 µg/mL, the “fold change (FC)” value [14] was 0.8 and the MIC [15] was 0.75 µg/mL. The “fold change (FC)” value [16] was 32, the MIC [17] was > 256 µg/mL and the MIC [18] was 32 µg/mL. For the same compound, the “fold change (FC)” value [19] was 1, the “fractional inhibitory concentration index (FICI)” value [20] was 0.53 - 1.13 and the “fractional inhibitory concentration index (FICI)” value [21] was 0.53 - 1.13.
